# hERG protect = shields human hERG channel from block by proarrhythmic agents. activation (rescue from dofetilide block), less the hit threshold, % at 10 µM. 0.51% of 310,000 active. CHO-hERG, FluxOR thallium flux, dofetilide IC70 present;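 active means activation above the mean of controls blocked by dofetilide plus 5 SD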;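 further: thallium influx through hERG after potassium depolarization seen as dye fluorescence rise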
# KCNK9 block = human KCNK9 channel inhibition | Q9NPC2 | HEK293 KCNK9, FluxOR thallium flux fluorescence; hits give low values | B-score at 10 µM | 1.2% of 310,000 active;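 active means ratio B-score over 3 SD below the library mean, with starting fluorescence within 5 SD of its mean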;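 further: negative B-score means less thallium flux so channel inhibition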
# KCNQ1 act = potentiators or activators of human KCNQ1 potassium channel | P51787 | CHO-K1 KCNQ1, thallium flux FluxOR fluorescence; hits give high values | B-score at 10 µM | 0.35% of 310,000 active | AID 2648;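 active means fluorescence ratio B-score, a plate-corrected score, at least three library SD, with initial intensity B-score within 5 SD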
#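 Medium – assay buffer, equal DMSO in all wells · Material – CHO-K1 cell line with stable KCNQ1 potassium channel expression · Signal – kinetic FluxOR thallium fluorescence, 10-s 1-Hz baseline, 110-s post-stimulus read · Compound – single concentration per compound, DMSO matched to controls · Schedule – 37 °C overnight plating, 90-min dark dye load, 20-min compound pretreatment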
# KCNK3 inh = human KCNK3 channel inhibition, primary screen | AID 602410 | O14649 | CHO-KCNK3 thallium flux, FluxOR fluorescence; hits give low values | B-score at 10 µM | 0.84% of 340,000 active;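 active means B-score under library mean minus 4 SD, starting fluorescence ratio at most library mean plus 5 SD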;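 further: more negative B-score means stronger inhibition of thallium flux through KCNK3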
# Target sequence (O14649 whole entry, looked up): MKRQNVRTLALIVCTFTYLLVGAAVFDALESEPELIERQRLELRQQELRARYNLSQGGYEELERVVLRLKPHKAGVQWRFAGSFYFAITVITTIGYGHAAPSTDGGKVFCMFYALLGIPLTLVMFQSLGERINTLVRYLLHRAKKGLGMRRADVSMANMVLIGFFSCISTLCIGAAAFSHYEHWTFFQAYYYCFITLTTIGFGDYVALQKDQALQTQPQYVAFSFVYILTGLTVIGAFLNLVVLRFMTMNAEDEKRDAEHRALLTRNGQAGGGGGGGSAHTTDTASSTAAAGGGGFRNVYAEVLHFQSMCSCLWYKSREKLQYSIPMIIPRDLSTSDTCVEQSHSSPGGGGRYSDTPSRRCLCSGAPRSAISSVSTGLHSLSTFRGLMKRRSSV
# Kir21 block = Kir2.1 (mouse) channel inhibition; P35561; HEK293-Kir2.1, FluxOR thallium flux fluorescence; hits give low values; B-score at 10 µM; 0.85% of 310,000 active;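 active means fluorescence ratio B-score at or below minus 3 SD of library scores, with starting-brightness B-score within 2 SD, cut at about -4.2 in these data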;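 further: channel flux triggered by added potassium and thallium sulfate stimulus; B-score of peak minus minimum fluorescence over baseline after thallium stimulus; more negative B-score means stronger Kir2.1 block with less thallium influx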
# KCNQ1 block = blocks the human KCNQ1 potassium channel | P51787 | CHO-K1 KCNQ1, FluxOR thallium flux fluorescence; hits give high values | B-score at 10 µM | 1.3% of 310,000 active | AID 2642;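 active means compounds whose thallium flux B-score, printed positive for inhibition, exceeds three library SD while starting fluorescence stays within three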;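 further: channel opened by potassium depolarization with thallium stimulus after 20 min compound exposure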
# KCNK9 inh conf = human KCNK9 inhibitor confirmation; 43% of 4,900 active; HEK293 KCNK9 cells, FluxOR thallium flux fluorescence; inhibition, % at 10 µM; AID 492992; shares compounds with KCNK9 block;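 active means thallium signal inhibited by more than 5 SD of the compound-free buffer control wells, on both duplicate plates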;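 further: 0% = assay buffer control wells without compound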
# Kir2-1 spec = tests whether KCNK9 modulators also affect mouse Kir2.1; inhibition, % at 10 µM; shares compounds with KCNK9 block; 4% of 4,900 active; AID 492993; Kir2.1 cells, FluxOR thallium flux fluorescence;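 active means thallium signal drop more than 5 SD beyond the mean of the no-compound control wells, seen in both duplicate plates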;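 further: signal is fluorescence rise after thallium addition divided by baseline fluorescence; plate controls were assay buffer only for no effect and full block by chlorpromazine control for full effect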
# KCNK9 uninduced = second check of KCNK9 modulator effects in non-induced HEK293 cells. shares compounds with KCNK9 block. FluxOR thallium flux. inhibition, % at 10 µM. 40% of 4,900 active;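 active means thallium signal drop beyond 5 SD of the untreated control mean, on both duplicate plates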;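 further: plate controls were buffer only IC0 wells for no effect and SID17386958 at its maximal inhibitory level for full effect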
# * marks the source's active call; other numbers are inactive results; i = inactive; . = no result shown. The list is not random: actives were taken first. Their share in the collection is about 3.8%.
SMILES,hERG protect,KCNK9 block,KCNQ1 act,KCNK3 inh,Kir21 block,KCNQ1 block,KCNK9 inh conf,Kir2-1 spec,KCNK9 uninduced
Cc1ccc(-c2cc(C(=O)N3CCN(C(=O)c4ccco4)CC3)[nH]n2)c(C)c1,-7.2,i,i,i,0.73,i,.,.,.
Cc1cccc(N2CCN(C(=O)CCCn3c(=O)c4cccn4c4cccnc43)CC2)c1C,-10.1,i,i,i,1.43,i,.,.,.
Fc1ccc(C2c3[nH]c4ccccc4c3CCN2Cc2ccoc2)cc1 (configuration not stated),-8.9,i,i,i,-1.73,i,i,i,i
CCc1ccc(C(=O)NNc2ccc(F)cc2)cc1,-11.1,i,i,i,0.91,i,.,.,.
O=[N+]([O-])c1cc(/C=N/O)ccc1Oc1cccc(Cl)c1,-13.9,-10.3*,i,i,0.34,i,41.0%*,i,25.0%*
O=C1N/C(=N/S(=O)(=O)Cc2ccccc2)S/C1=C/c1ccc2c(c1)OCO2,-21.0,i,i,i,0.45,i,i,i,i
O=c1c(C(c2ccc(Br)cc2)c2c(O)nc3n(c2=O)CCS3)c(O)nc2n1CCS2,-7.4,i,i,i,0.29,i,.,.,.
Cc1ccc(C2CC2c2n[nH]c(=S)n2-c2ccc(C)cc2)cc1 (configuration not stated),-8.1,i,i,i,-0.86,i,i,i,i
Cc1c(NC(=O)C(C)OC(=O)COc2cccc3c2OC(C)(C)C3)c(=O)n(-c2ccccc2)n1C (configuration not stated),-7.3,i,i,i,0.01,i,.,.,.
C/C(=N\NC(=O)c1ccccc1F)c1ccc2c(c1)Nc1ccccc1S2,0.3,-15.5*,i,i,-0.74,i,i,i,27.5%*
CCc1ccccc1OCCCCN1CCCC1,-2.3,i,i,i,0.02,i,.,.,.
CCN(CC)S(=O)(=O)c1cccc(C(=O)N[C@H](C(=O)NC2=NCCS2)C(C)C)c1,.,.,.,i,.,.,.,.,.
Cc1nn(-c2ccccc2)c(N)c1Sc1ccccc1[N+](=O)[O-],-9.2,i,i,i,0.14,i,.,.,.
COc1cc(Nc2ccc(C(=O)O)cc2[N+](=O)[O-])cc(OC)c1,-6.8,i,i,i,0.92,i,.,.,.
CCCCC(c1nnnn1Cc1ccco1)N1CCN(c2nc3ccccc3s2)CC1 (configuration not stated),-10.4,-16*,i,i,-1.04,i,48.5%*,i,33.0%*
COc1cc(/C=C2/NC(=O)N(CC(=O)Nc3ccc(C)cc3)C2=O)ccc1Oc1ccc([N+](=O)[O-])cn1,-12.9,i,i,i,1.04,i,.,.,.
O=[N+]([O-])c1ccc(/C=C/C2=NN(c3ccccc3)C(c3ccco3)C2)cc1 (configuration not stated),.,.,.,i,.,.,.,.,.
CCOC(=O)c1ccc(S(=O)(=O)NNC(=O)c2ccc3c(c2)nc(C)n3CC)cc1,-18.9,i,i,i,0.43,i,.,.,.
O=C(CC1C=Cc2ccccc2N1C(=O)c1ccccc1)c1ccccc1 (configuration not stated),-7.5,-13.4*,i,i,0.51,i,29.5%*,i,i
COC(=O)c1ccccc1NC(=O)NCc1ccccc1,-2.7,i,i,i,0.02,i,.,.,.

# Source: PubChem (Johns Hopkins Ion Channel Center)
